From PubChem BioAssay
ABHD5-PLIN5 inh: ABHD5-PLIN5 interaction inhibitors, primary screen, cell lysate, split luciferase complementation, luminescence | Perilipin-5 (Homo sapiens) + 1-acylglycerol-3-phosphate O-acyltransferase ABHD5 (Homo … | Split G. princeps luciferase complementation, 4 h | 360,000 tested, 0.78% active | AID 602281, 2012 | inhibition, % at 4 µM;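 active means inhibition above the mean inhibition across every tested compound plus 3 SD, cut at about 22% in these data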;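 further: 0% = DMSO only wells and the 100% control is not disclosed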
MC4R antag cAMP: MC4R antagonists of cAMP signaling, primary screen, cell-based, TR-FRET, antagonist arm of biased-ligand search; MC4R-expressing cells, MTII-stimulated cAMP, LANCE TR-FRET; inhibition, % at 6.5 µM; AID 540295, 2011; 360,000 tested, 0.48% active;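 active means inhibition above its plate's cutoff, the mean of tested wells on that plate plus 3 SD, cut at about 29% in these data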;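 further: 0% = Melanotan II alone and 100% = Melanotan II plus saturating MCL0020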
Target sequence (P32245 whole entry, looked up): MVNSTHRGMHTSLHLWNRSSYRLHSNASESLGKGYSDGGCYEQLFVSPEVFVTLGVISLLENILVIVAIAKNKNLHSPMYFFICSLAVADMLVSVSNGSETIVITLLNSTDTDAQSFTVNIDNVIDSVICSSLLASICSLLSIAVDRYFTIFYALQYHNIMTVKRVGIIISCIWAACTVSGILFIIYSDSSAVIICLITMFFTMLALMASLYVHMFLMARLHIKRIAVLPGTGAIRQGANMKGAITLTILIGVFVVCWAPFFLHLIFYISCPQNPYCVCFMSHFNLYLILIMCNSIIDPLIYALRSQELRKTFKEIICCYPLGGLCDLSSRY
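System: U2OS cells stably expressing human melanocortin 4 receptor (MC4R). Reagent: Melanotan II challenge after compound preincubation. Doses: 6.5 µM. Times: 30-min compound, 1-h challenge, 1-h detection, room temperature. Measured by: TR-FRET with Eu-cAMP and labeled anti-cAMP, 671 nm. Replicates: singlicate.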
MC4R barr agon: MC4R agonists recruiting beta-arrestin, primary screen, cell-based, luminescence, agonist arm of biased-ligand search | 360,000 tested, 0.98% active | U2OS MC4R beta-arrestin complementation; percent of melanotan II response, DMSO zero | activation, % at 8.9 µM | Melanocortin receptor 4 (Homo sapiens), P32245;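 active means activation above a per-plate cutoff, the mean activation of sample wells on that plate plus 3 SD, cut at about 8% in these data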
Beta2AR agonist: beta2AR agonists driving receptor internalization, primary screen, cell-based, FAP fluorogen, flow cytometry; 340,000 tested, 0.43% active; Am2.2-beta2AR cells; response, % (test concentration not listed); Beta-2 adrenergic receptor (Homo sapiens), P07550;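 active means response above a set limit, near 3 SD of response in nonfluorescent compounds, cut at about 42% in these data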
PfG6PD inh: PfG6PD enzyme inhibitors, primary screen, biochemical, fluorescence intensity, uHTS | inhibition, % at 20 µM | 350,000 tested, 0.78% active | AID 504690, 2011 | glucose-6-phosphate dehydrogenase-6-phosphogluconolactonase (Plasmodium falciparum 3D7) | PfGluPho enzyme, NADPH resazurin-diaphorase fluorescence;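 active means inhibition reaching at least a set limit at 20 µM in the primary screen, cut at about 59% in these data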;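 further: 0% = DMSO wells with substrate and 100% = DMSO wells lacking glucose-6-phosphate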
PfGluPho conf: PfG6PD inhibitors, hit retest, confirmation, biochemical, fluorescence intensity, single concentration; recombinant PfGluPho, NADPH-diaphorase-resazurin fluorescence; AID 504753, 2011; 2,400 tested, 34% active; shares compounds with PfG6PD inh; inhibition, % at 20 µM;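 active means inhibition of at least 50% at 20 µM in any single replicate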;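 further: 0% = DMSO with substrate and 100% = DMSO lacking glucose-6-phosphate substrate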
Diaphorase 10uM: diaphorase inhibitors and chemical oxidizers, confirmation, counter-screen for P. falciparum G6PD inhibitor project, biochemical, fluorescence intensity, 10 µM NADPH; shares compounds with PfG6PD inh; diaphorase-coupled resazurin reduction, NADPH 10 uM; inhibition, % at 20 µM; 820 tested, 39% active; AID 504862, 2011;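 active means average inhibition reaching 50% or more with the compound at 20 µM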;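 further: resorufin red fluorescence formed as diaphorase reduces resazurin using NADPH; 0% = DMSO with enzyme and 100% = DMSO without enzyme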
Diaph ctr 30uM: diaphorase inhibitors and chemical oxidizers, confirmation, counter-screen for P. falciparum G6PD inhibitor project, biochemical, fluorescence intensity, 30 µM NADPH; inhibition, % at 20 µM; Diaphorase/resazurin coupled assay, resorufin fluorescence; 820 tested, 29% active; shares compounds with PfG6PD inh;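 active means inhibition averaging 50% or more, tested at 20 µM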;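 further: 0% = DMSO with enzyme and 100% = DMSO wells lacking diaphorase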
* marks the source's active call; other numbers are inactive results; x = no result shown. An excerpt weighted towards active compounds, which were near 3% of everything screened.

SMILES	ABHD5-PLIN5 inh	MC4R antag cAMP	MC4R barr agon	Beta2AR agonist	PfG6PD inh	PfGluPho conf	others
COc1cc(C(=S)N2CCOCC2)cc(OC)c1OS(=O)(=O)c1ccc(C)cc1	-10	0	-2	-6	10	x
c1ccc(-c2nnc3sc(-c4csc5c4CCCC5)nn23)cc1	-4	-23	0	-15	73*	3
O=Nc1c(O)ccc2cc(S(=O)(=O)O)ccc12	13	-8	-2	-5	102*	90*	Diaphorase 10uM=76*;Diaph ctr 30uM=73*
CCOc1ccccc1NC(=S)Nn1cnnc1	-3	-1	-1	-8	62*	30
CCOCc1c(C(=O)Nc2ccc(OC)nc2)oc2ccccc12	-5	-1	0	8	41	x
Cc1ccc(F)cc1NC(=O)CCNC(=O)c1ccc([N+](=O)[O-])cc1	-3	-4	1	-3	1	x
N=C1/C(=C/c2cccn2CCOc2ccccc2)C(=O)N=C2SC=C(c3ccccc3)N12	0	-8	-5	-1	65*	9
Clc1ccccc1-c1nnc2sc(CCc3ccccc3)nn12	-1	-3	-4	-4	60*	21
COc1ccccc1NS(=O)(=O)c1cc(NC(=O)c2cccs2)ccc1N1CCCC1	-6	8	-2	-11	79*	48
Cc1ccc(-c2nc(N)s[n+]2-c2ccccc2)cc1	-2	-2	-1	-12	110*	56*	Diaphorase 10uM=-35;Diaph ctr 30uM=-23
CCC(C)NC(=O)c1cc(-c2ccc3c(c2)OCO3)on1 (centres undefined)	4	2	-2	-9	9	x
O=C(CNc1ccccc1)c1ccc([N+](=O)[O-])cc1	-10	5	-2	36	64*	2
CCC(=O)N1CCc2cc(Br)cc(S(=O)(=O)CC(=O)OC)c21	-1	4	0	9	22	x
CC1(C)c2ccccc2N2CCC(=O)NC21/C=C/c1ccco1 (centres undefined)	21	2	0	4	4	x
Nc1[nH]n(-c2ccccc2)c(=O)c1N=Nc1ccc2ncsc2c1	3	8	-2	1	67*	19
C[C@H](CO)N1C[C@H](C)[C@@H](CN(C)S(=O)(=O)c2ccccc2)Oc2ccc(NC(=O)CCC(F)(F)F)cc2C1=O	-9	-1	0	1	7	x
Nc1[nH]n(-c2ccccc2)c(=O)c1N=Nc1ccccc1	1	2	1	-1	7	x
CCC(=O)N(CCC(c1ccco1)C(C)C)Cc1ccccc1 (centres undefined)	-4	-6	3	-1	-8	x
CNc1snc(C)c1C(=O)OC(C)C(=O)Nc1ccc(F)cc1 (centres undefined)	-6	0	-2	-1	10	x
O=C1OCCC1Sc1nc2ccccc2n1-c1ccccc1 (centres undefined)	3	23	0	0	10	x
Cc1nc2ccc(NC(=O)Cc3c(F)cccc3Cl)cc2s1	3	3	0	-3	-10	x
Cc1ccc(OCC(=O)NNC(=O)C2CSC3(C)CCC(=O)N23)cc1C (centres undefined)	5	12	-2	0	3	x
Cc1cc(NC(=O)CN2CCN(c3ccc(O)cc3)CC2)no1	-1	6	-3	1	68*	36
CCOC(=O)C1C(=O)NC(SCC(=O)Nc2nccs2)=C(C#N)C1c1ccccc1OCC (centres undefined)	-45	1	-1	1	70*	31
